Converted amounts (≈) assume the structure as drawn. The source made the active and inactive calls. The rule behind the calls is not given here.
Legend:
Haemophilus influenzae [1] = assay: Antimicrobial activity against nontypeable Haemophilus influenzae isolate 2019 expressing GFP isolated from patient with COPD assessed as inhibition biofilm formation at 0.25 ug/mL after 2 days; format: functional, organism-based
Outline: (§1)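 Flow cell: GFPmut3-expressing strain 2019 (kanamycin selection before inoculation) grown under a glass coverslip at 37°C. Medium was 1% BHI with NAD and hemin (1% final) in 150 mM NaCl, flowing at 0.08 ml/min, with or without antibiotic. Established-biofilm arm: no drug days 0–2, then drug days 2–4. Confocal imaging; biomass and maximal thickness by COMSTAT; n = 3.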

Haemophilus influenzae [2] = assay: Antimicrobial activity against nontypeable Haemophilus influenzae isolate 2019 expressing GFP isolated from patient with COPD assessed as maximal doubling time at 0.125 ug/mL using flow cell culture after 24 hrs; format: functional
Outline: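 Growth curves: overnight strain 2019 culture, 1 ml diluted into 24 ml supplemented BHI (starting OD600 <0.050), antibiotic 0.03–2 μg/ml. Shaken at 37°C, OD600 read hourly. Maximal doubling time taken from the curves. Also repeated in flow-cell medium (1% supplemented BHI in 150 mM NaCl).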

Haemophilus influenzae [3] = assay: Antimicrobial activity against nontypeable Haemophilus influenzae isolate 2019 expressing GFP isolated from patient with COPD assessed as growth inhibition at 0.125 ug/mL […]; format: functional, organism-based
Haemophilus influenzae [4] = assay: Antimicrobial activity against nontypeable Haemophilus influenzae isolate 2019 expressing GFP isolated from patient with COPD by broth microdilution method; format: functional
Outline: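 MIC for strain 2019 carrying pRSM2211, by CLSI broth microdilution, done in a clinical microbiology laboratory.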

Haemophilus influenzae [5] = assay: Antimicrobial activity against nontypeable Haemophilus influenzae isolate 2019 expressing GFP isolated from patient with COPD assessed as decrease biofilm formation at 0.125 ug/mL after 2 days using flow cell culture relative to control; format: functional, organism-based
Outline: (§2)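 Flow cell: GFPmut3-expressing strain 2019 (pRSM2211, kanamycin selection before inoculation) attached under a glass coverslip. Medium: 1% BHI with NAD and hemin ([…]) in 150 mM NaCl, 0.08 ml/min flow, 37°C. Antibiotic at 0.125 μg/ml, either from inoculation or added after 2 days. Confocal imaging; biomass and maximal thickness by COMSTAT (n = 3).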

Haemophilus influenzae [6] = assay: Antimicrobial activity against nontypeable Haemophilus influenzae isolate 2019 expressing GFP isolated from patient with COPD assessed as decrease biomass of biofilm at 0.125 ug/mL after 2 days using flow cell culture relative to control; format: functional, organism-based; outline: as §2
Haemophilus influenzae [7] = assay: Antimicrobial activity against nontypeable Haemophilus influenzae isolate 2019 expressing GFP isolated from patient with COPD assessed as decrease maximal thickness of biofilm at 0.125 ug/mL after 2 days using flow cell culture relative to control; format: functional, organism-based; outline: as §2
Haemophilus influenzae [8] = assay: Antimicrobial activity against nontypeable Haemophilus influenzae isolate 2019 expressing GFP isolated from patient with COPD assessed as decrease in biomass of biofilm in 2 days established biofilm at 0.125 ug/mL after 4 days using flow cell culture; format: functional, organism-based; outline: as §2
Haemophilus influenzae [9] = assay: Antimicrobial activity against nontypeable Haemophilus influenzae isolate 2019 expressing GFP isolated from patient with COPD assessed as decrease in maximum thickness of biofilm in 2 days established biofilm at 0.125 ug/mL after 4 days using flow cell culture; format: functional, organism-based; outline: as §2
Haemophilus influenzae [10] = assay: Antimicrobial activity against nontypeable Haemophilus influenzae isolate 2019 expressing GFP isolated from patient with COPD assessed as decrease in biomass of biofilm at 0.125 ug/mL incubated for 2 days measured after day 4 using flow cell culture; format: functional, organism-based; outline: as §2
Haemophilus influenzae [11] = assay: Antimicrobial activity against nontypeable Haemophilus influenzae isolate 2019 expressing GFP isolated from patient with COPD assessed as decrease in maximal thickness of biofilm at 0.125 ug/mL incubated for 2 days measured after days 4 using flow cell culture; format: functional, organism-based; outline: as §2
Haemophilus influenzae [12] = assay: Antimicrobial activity against nontypeable Haemophilus influenzae isolate 2019 expressing GFP isolated from patient with COPD assessed as decrease in biofilm formation at 0.125 ug/mL treated for 4 days measured on day 2 to 4 using flow cell culture; format: functional, organism-based; outline: as §2
Haemophilus influenzae [13] = assay: Antimicrobial activity against nontypeable Haemophilus influenzae isolate 2019 expressing GFP isolated from patient with COPD assessed as decrease in established biofilm formation at 0.125 ug/mL treated for 4 days measured on day 2 to 4 using flow cell culture; format: functional, organism-based; outline: as §2
Haemophilus influenzae [14] = assay: Antimicrobial activity against azithromycin-resistant nontypeable Haemophilus influenzae isolate S34 assessed as inhibition of biofilm formation at >64 ug/mL; format: functional, organism-based
Outline: (§3)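 Static-culture biofilm: mid-log-phase bacteria in BHI broth with 10 μg/ml hemin and 10 μg/ml NAD, azithromycin 0.06 to 64 μg/ml, flat-bottom polystyrene 96-well plates, 37°C. Planktonic growth read hourly as A490 over the first 7 h. Biomass at the air-liquid interface stained with crystal violet at 24 h, same wells. Representative data, n = 3.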

Haemophilus influenzae [15] = assay: Antimicrobial activity against azithromycin-resistant nontypeable Haemophilus influenzae isolate S43 assessed as inhibition of biofilm formation at >64 ug/mL; format: functional, organism-based; outline: as §3
Haemophilus influenzae [16] = assay: Antimicrobial activity against azithromycin-resistant nontypeable Haemophilus influenzae isolate S44 assessed as inhibition of biofilm formation at >64 ug/mL; format: functional, organism-based; outline: as §3
Haemophilus influenzae [17] = assay: Antimicrobial activity against azithromycin-resistant nontypeable Haemophilus influenzae isolate S61 assessed as inhibition of biofilm formation at >64 ug/mL; format: functional, organism-based; outline: as §3
Haemophilus influenzae [18] = assay: Antimicrobial activity against nontypeable Haemophilus influenzae isolate 2019 expressing GFP isolated from patient with COPD assessed as inhibition of biofilm formation at 0.25 ug/ml after 7 hrs using crystal violet; format: functional, organism-based
Haemophilus influenzae [19] = assay: Antimicrobial activity against azithromycin-resistant nontypeable Haemophilus influenzae isolate S52 assessed as inhibition of biofilm formation at 8 ug/mL after 7 hrs using crystal violet; format: functional, organism-based
Haemophilus influenzae [20] = assay: Antimicrobial activity against azithromycin-resistant nontypeable Haemophilus influenzae isolate S53 assessed as inhibition of biofilm formation at 16 ug/mL after 7 hrs using crystal violet; format: functional, organism-based
Haemophilus influenzae [21] = assay: Antimicrobial activity against azithromycin-resistant nontypeable Haemophilus influenzae isolate S57 assessed as inhibition of biofilm formation at 64 ug/mL after 7 hrs using crystal violet; format: functional, organism-based
Haemophilus influenzae [22] = assay: Antimicrobial activity against nontypeable Haemophilus influenzae isolate 2019 expressing GFP isolated from patient with COPD assessed as viability at 0.125 ug/mL after 2 days using flow cell culture; format: functional, organism-based
Outline: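 Flow-cell biofilms of GFP-expressing strain 2019 grown 2 days with or without 0.125 μg/ml antibiotic, then stained with propidium iodide for 15 min.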

Haemophilus influenzae [23] = assay: Antimicrobial activity against nontypeable Haemophilus influenzae isolate 2019 expressing GFP isolated from patient with COPD assessed as viability at 0.125 ug/mL incubated for 2 days measured on day 4 using flow cell culture; format: functional, organism-based
Haemophilus influenzae [24] = assay: Antimicrobial activity against nontypeable Haemophilus influenzae isolate 2019 expressing GFP isolated from patient with COPD assessed as maximal doubling time at 0.25 ug/mL using flow cell culture after 24 hrs; format: functional, organism-based
Haemophilus influenzae [25] = assay: Antimicrobial activity against nontypeable Haemophilus influenzae isolate 2019 expressing GFP isolated from patient with COPD assessed as growth inhibition at 0.25 ug/mL using static culture after 24 hrs; format: functional, organism-based
Haemophilus influenzae [26] = assay: Antimicrobial activity against nontypeable Haemophilus influenzae isolate 2019 expressing GFP isolated from patient with COPD by […] assay; format: functional, organism-based
Outline: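 MIC for strain 2019 carrying pRSM2211 determined by CLSI broth microdilution and Etest, performed by a hospital clinical microbiology laboratory.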

Haemophilus influenzae [27] = assay: Antimicrobial activity against nontypeable Haemophilus influenzae isolate 2019 expressing GFP isolated from patient with COPD assessed as decrease in biofilm formation at 8 ug/mL after 2 days; format: functional, organism-based; outline: as §1
Haemophilus influenzae [28] = assay: Antimicrobial activity against nontypeable Haemophilus influenzae isolate 2019 expressing GFP isolated from patient with COPD assessed as decrease in biomass of biofilm at 16 ug/mL after 2 days; format: functional, organism-based; outline: as §1
Haemophilus influenzae [29] = assay: Antimicrobial activity against nontypeable Haemophilus influenzae isolate 2019 expressing GFP isolated from patient with COPD assessed as decrease in maximal thickness of biofilm at 16 ug/mL after 2 days; format: functional, organism-based; outline: as §1
Haemophilus influenzae [30] = assay: Antimicrobial activity against nontypeable Haemophilus influenzae isolate 2019 expressing GFP isolated from patient with COPD assessed as decrease in biomass of biofilm at 0.25 ug/mL after 2 days; format: functional, organism-based; outline: as §1
Haemophilus influenzae [31] = assay: Antimicrobial activity against nontypeable Haemophilus influenzae isolate 2019 expressing GFP isolated from patient with COPD assessed as decrease in maximal thickness of biofilm at 0.25 ug/mL after 2 days; format: functional, organism-based; outline: as §1
Haemophilus influenzae [32] = assay: Antimicrobial activity against nontypeable Haemophilus influenzae isolate 2019 expressing GFP isolated from patient with COPD assessed as decrease in biomass of biofilm at 0.25 ug/mL after 4 days; format: functional, organism-based; outline: as §1
Haemophilus influenzae [33] = assay: Antimicrobial activity against nontypeable Haemophilus influenzae isolate 2019 expressing GFP isolated from patient with COPD assessed as decrease in maximal thickness of biofilm at 0.25 ug/mL after 4 days; format: functional, organism-based; outline: as §1
Haemophilus influenzae [34] = assay: Antimicrobial activity against nontypeable Haemophilus influenzae isolate 2019 expressing GFP isolated from patient with COPD assessed as decrease in biomass of 2 days established biofilm measured on day 4 using flow cell culture; format: functional, organism-based; outline: as §1

Compound: CC[C@H]1OC(=O)[C@H](C)[C@@H](O[C@H]2C[C@@](C)(OC)[C@@H](O)[C@H](C)O2)[C@H](C)[C@@H](O[C@@H]2O[C@H](C)C[C@H](N(C)C)[C@H]2O)[C@](C)(O)C[C@@H](C)C(=O)[C@H](C)[C@@H](O)[C@]1(C)O
- Activity (Haemophilus influenzae [1]): inactive

Compound: CC[C@H]1OC(=O)[C@H](C)[C@@H](O[C@H]2C[C@@](C)(OC)[C@@H](O)[C@H](C)O2)[C@H](C)[C@@H](O[C@@H]2O[C@H](C)C[C@H](N(C)C)[C@H]2O)[C@](C)(O)C[C@@H](C)CN(C)[C@H](C)[C@@H](O)[C@]1(C)O [AZITHROMYCIN]
- Activity (Haemophilus influenzae [2]): 44 min
- Activity (Haemophilus influenzae [3]): inactive
- MIC (Haemophilus influenzae [4]): 0.5 µg/mL (≈ 0.668 µM)
- Activity (Haemophilus influenzae [5]): Active
- Activity (Haemophilus influenzae [6]): Active
- Activity (Haemophilus influenzae [7]): Active
- Activity (Haemophilus influenzae [8]): Active
- Activity (Haemophilus influenzae [9]): Active
- Activity (Haemophilus influenzae [10]): inactive
- Activity (Haemophilus influenzae [11]): inactive
- Activity (Haemophilus influenzae [12]): Active
- Activity (Haemophilus influenzae [13]): Active
- Activity (Haemophilus influenzae [14]): Active
- Activity (Haemophilus influenzae [15]): Active
- Activity (Haemophilus influenzae [16]): Active
- Activity (Haemophilus influenzae [17]): Active
- Activity (Haemophilus influenzae [18]): Active
- Activity (Haemophilus influenzae [19]): Active
- Activity (Haemophilus influenzae [20]): Active
- Activity (Haemophilus influenzae [21]): Active
- Activity (Haemophilus influenzae [22]): inactive
- Activity (Haemophilus influenzae [23]): inactive

Compound: GENTAMICIN
- Activity (Haemophilus influenzae [24]): 51 min
- Activity (Haemophilus influenzae [25]): Active
- MIC (Haemophilus influenzae [26]): 2 µg/mL
- Activity (Haemophilus influenzae [1]): Active
- Activity (Haemophilus influenzae [27]): Active
- Activity (Haemophilus influenzae [28]): Active
- Activity (Haemophilus influenzae [29]): Active
- Activity (Haemophilus influenzae [30]): inactive
- Activity (Haemophilus influenzae [31]): inactive
- Activity (Haemophilus influenzae [32]): inactive
- Activity (Haemophilus influenzae [33]): inactive
- Activity (Haemophilus influenzae [34]): Dose-dependent effect

Reference: ChEMBL document CHEMBL1151453, “Subinhibitory concentrations of azithromycin decrease nontypeable Haemophilus influenzae biofilm formation and Diminish established biofilms” (2008)
